Assay results as given in ChEMBL document CHEMBL3612019, “Revisiting 1,3,4-Oxadiazol-2-ones: Utilization in the Development of ABHD6 Inhibitors” (Bioorg Med Chem, 2015).
Activity calls are given as the source filed them. The calls are words filed in the database; no cut-off is given here.

Key:
[1] = molecular target: T1, Monoacylglycerol lipase ABHD6 (Homo sapiens, UniProt Q9BV23); assay: Inhibition of human ABHD6 expressed in HEK293 cells assessed as reduction in glycerol production from 1-AG hydrolysis pre-incubated for 30 mins before 1-AG substrate addition and measured 90 mins post substrate addition by fluorescence method; assay type: cell-based
T1 sequence (Q9BV23 whole entry): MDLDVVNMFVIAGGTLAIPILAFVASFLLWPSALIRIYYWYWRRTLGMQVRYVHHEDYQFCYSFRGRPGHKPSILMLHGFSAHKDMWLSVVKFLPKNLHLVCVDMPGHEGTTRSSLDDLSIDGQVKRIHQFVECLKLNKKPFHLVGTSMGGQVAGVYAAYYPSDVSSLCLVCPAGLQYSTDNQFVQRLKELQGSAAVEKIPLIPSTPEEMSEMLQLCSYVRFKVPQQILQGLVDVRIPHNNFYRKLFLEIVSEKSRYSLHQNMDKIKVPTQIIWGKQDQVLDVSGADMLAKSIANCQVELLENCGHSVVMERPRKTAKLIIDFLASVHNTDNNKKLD
Outline: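 hABHD6-HEK293 lysates pretreated 30 min with DMSO or inhibitor, then given 1-AG (12.5 µM final). Glycerol release was followed kinetically by fluorescence (emission 590 nm). Blanks without lysate were subtracted. IC50 was taken at the 90 min time point by nonlinear fitting of dose–response curves.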

[2] = molecular target: Cannabinoid receptor 1 (Rattus norvegicus) (UniProt P20272); assay: Antagonist activity at CB1R in rat cerebellar membranes assessed as inhibition of HU210-induced response at 10 uM by [35S]GTPgammaS binding assay; assay type: functional, cell membranes; settings: Cerebellum, Membrane
Chain of Cannabinoid receptor 1 (Rattus norvegicus) (P20272 whole entry): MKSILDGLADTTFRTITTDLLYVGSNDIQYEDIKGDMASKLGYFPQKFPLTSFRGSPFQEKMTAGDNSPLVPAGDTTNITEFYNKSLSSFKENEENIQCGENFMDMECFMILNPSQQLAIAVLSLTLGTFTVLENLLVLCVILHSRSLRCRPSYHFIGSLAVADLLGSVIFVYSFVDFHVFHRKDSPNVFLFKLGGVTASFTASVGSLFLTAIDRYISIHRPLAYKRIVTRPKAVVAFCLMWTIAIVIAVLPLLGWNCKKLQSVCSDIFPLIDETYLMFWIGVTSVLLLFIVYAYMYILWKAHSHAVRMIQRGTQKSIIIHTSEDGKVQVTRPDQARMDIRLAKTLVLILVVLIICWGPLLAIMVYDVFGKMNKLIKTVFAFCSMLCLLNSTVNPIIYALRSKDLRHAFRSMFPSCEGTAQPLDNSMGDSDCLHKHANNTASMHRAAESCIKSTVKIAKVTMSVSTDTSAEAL
Outline: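 Rat cerebellar membranes, [35S]GTPγS binding. Agonist activity is read as % of basal binding. Antagonist activity is read as % of the HU210-evoked response. Compound tested at 10 µM. Values are mean (range), n = 2.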

[3] = molecular target: T2, Fatty-acid amide hydrolase 1 (Mus musculus) (UniProt O08914); assay: Inhibition of FAAH in mouse whole brain membranes at 32.5 uM incubated for 1 hr by TAMRA-FP probe based competitive activity-based protein profiling assay; assay type: cell membranes; settings: Membrane
T2 sequence (whole entry): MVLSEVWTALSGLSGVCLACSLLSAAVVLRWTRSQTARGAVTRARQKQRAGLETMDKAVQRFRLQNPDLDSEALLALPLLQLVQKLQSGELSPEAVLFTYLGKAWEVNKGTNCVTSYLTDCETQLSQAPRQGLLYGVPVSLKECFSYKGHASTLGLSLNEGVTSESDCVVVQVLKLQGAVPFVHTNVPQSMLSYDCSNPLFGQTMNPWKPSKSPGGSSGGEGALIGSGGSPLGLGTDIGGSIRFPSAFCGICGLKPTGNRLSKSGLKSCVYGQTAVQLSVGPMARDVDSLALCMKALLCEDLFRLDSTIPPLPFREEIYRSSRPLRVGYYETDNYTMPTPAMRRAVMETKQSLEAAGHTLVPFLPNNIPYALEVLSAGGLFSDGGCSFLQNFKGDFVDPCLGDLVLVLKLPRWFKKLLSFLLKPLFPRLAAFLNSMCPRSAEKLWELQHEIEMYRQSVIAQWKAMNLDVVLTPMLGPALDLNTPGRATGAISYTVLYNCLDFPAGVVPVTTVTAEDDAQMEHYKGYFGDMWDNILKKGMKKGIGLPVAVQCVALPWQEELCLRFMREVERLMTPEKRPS
Outline: (§1)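 Competitive ABPP on mouse brain membranes (100 µg) treated 1 h with DMSO or inhibitor. TAMRA-FP labelling then ran 1 h at RT (final probe 2 µM). Reaction was quenched with gel loading buffer and proteins resolved by 10% SDS–PAGE for fluorescent band read-out. WWL70 located the ABHD6 band. Gels are representative of two experiments.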

[4] = molecular target: T3, Monoacylglycerol lipase ABHD6 (Homo sapiens) (UniProt Q9BV23); settings: HEK293, 1 uM
T3 sequence (whole entry): T1 sequence (Q9BV23 whole entry)

[5] = molecular target: T4, Monoglyceride lipase (Mus musculus) (UniProt O35678); assay: Inhibition of MAGL in mouse whole brain membranes at 32.5 uM incubated for 1 hr by TAMRA-FP probe based competitive activity-based protein profiling assay; assay type: cell membranes; settings: Membrane; outline: as §1
T4 sequence (whole entry): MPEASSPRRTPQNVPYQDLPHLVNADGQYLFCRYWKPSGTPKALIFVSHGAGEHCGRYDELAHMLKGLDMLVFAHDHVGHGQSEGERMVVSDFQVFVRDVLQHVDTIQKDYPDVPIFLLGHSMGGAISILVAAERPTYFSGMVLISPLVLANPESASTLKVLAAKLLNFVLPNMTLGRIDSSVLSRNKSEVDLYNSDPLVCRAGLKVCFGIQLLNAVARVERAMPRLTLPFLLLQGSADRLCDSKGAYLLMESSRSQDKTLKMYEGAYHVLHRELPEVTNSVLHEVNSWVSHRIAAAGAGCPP

[6] = molecular target: T5, Monoglyceride lipase (Homo sapiens) (UniProt Q99685); assay: Inhibition of human MAGL expressed in HEK293 cells at 10 uM pre-incubated for 10 mins before 2-AG substrate addition by HPLC method; assay type: cell-based
T5 sequence (whole entry): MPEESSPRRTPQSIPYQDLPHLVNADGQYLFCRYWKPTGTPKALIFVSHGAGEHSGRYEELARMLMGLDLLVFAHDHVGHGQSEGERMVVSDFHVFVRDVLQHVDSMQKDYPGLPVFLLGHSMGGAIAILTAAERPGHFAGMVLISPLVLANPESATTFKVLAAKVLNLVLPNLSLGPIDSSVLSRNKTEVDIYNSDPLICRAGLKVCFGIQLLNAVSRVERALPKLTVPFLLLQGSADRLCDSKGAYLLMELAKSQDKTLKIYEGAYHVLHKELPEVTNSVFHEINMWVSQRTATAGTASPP
Outline: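 Lysates of hMAGL-overexpressing HEK293 cells in 50 mM Tris–HCl pH 7.4 with 1 mM EDTA. After a 10 min preincubation with inhibitor or DMSO, 2-AG was added (final 50 µM) and incubated 10 min at 37 °C. The reaction was stopped and samples centrifuged. Arachidonic acid formation and 2-AG depletion were measured by HPLC. Replicates as for the FAAH assay.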

IC50 [1] [nM] | % of HU210 response [2] [%] | inhibition [3] | inhibition [4] | inhibition [5] | inhibition [6] [%] | Structure (SMILES)
73 | – | – | – | – | – | Nc1cccc(Cn2nc(Oc3ccccc3)oc2=O)c1
216 | 104 | Active | Active | Active | 21 | COc1nn(Cc2cccc(N)c2)c(=O)o1
